Values without a mark were called inactive.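 The calls were made as follows: active = inhibition of the enzyme-probe labelling of at least 50% at one fixed dose; inactive = inhibition below 50%.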
Target: Diacylglycerol lipase-alpha (Mus musculus) (UniProt Q6WQJ1)
Assay: blocking of DAGLa probe labeling in membranes – biochemical, gel-based competitive ABPP, recombinant, fluorescence, selectivity assay for DAGLb inhibitor project, late-stage follow-up (AID 602403)
Conditions: HEK293T membrane mouse DAGLa, at 0.4 µM, active compounds read high
Procedure, shortened: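 Assay system – membrane proteome of 293T HEK cells transiently overexpressing mouse DAGLa · Medium – Dulbecco's phosphate-buffered saline (DPBS) · Also added – HT-01 probe, 1 µM · Timing – compound pre-incubation 30 min, probe labeling 30 min, both 37 °C · Technique – in-gel fluorescence after SDS-PAGE · Measure – % inhibition from band IOD · Benchmarks – DMSO high, blank-gel background low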

Sequence of Diacylglycerol lipase-alpha (Mus musculus) (Q6WQJ1 whole entry, looked up): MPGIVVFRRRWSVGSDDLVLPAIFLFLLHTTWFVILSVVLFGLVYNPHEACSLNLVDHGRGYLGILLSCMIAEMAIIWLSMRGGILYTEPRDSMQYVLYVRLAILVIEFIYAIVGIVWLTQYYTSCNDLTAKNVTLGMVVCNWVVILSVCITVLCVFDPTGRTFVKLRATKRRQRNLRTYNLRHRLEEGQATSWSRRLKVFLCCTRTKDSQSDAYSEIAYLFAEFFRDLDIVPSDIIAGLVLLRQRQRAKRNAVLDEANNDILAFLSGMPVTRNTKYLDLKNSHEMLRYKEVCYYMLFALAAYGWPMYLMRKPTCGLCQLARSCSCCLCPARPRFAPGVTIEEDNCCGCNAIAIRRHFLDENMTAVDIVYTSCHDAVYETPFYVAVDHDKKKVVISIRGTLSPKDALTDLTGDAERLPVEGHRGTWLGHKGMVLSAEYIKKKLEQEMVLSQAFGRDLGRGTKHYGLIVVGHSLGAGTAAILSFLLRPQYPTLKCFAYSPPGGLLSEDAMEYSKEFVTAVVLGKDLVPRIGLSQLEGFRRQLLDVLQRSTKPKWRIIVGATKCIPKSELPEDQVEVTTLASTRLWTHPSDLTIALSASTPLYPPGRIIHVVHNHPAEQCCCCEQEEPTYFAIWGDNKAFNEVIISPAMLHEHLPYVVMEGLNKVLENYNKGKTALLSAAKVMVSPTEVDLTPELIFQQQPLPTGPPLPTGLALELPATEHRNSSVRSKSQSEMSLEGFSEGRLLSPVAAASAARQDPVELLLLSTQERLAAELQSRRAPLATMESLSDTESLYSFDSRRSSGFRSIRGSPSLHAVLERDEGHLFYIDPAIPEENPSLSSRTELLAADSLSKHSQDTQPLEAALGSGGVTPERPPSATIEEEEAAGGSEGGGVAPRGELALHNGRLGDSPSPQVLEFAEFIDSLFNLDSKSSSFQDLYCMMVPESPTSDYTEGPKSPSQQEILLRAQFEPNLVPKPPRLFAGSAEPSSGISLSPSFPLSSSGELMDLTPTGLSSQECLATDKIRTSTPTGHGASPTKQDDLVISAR

SMILES: O=C(N1CCCCC1Cc1ccccc1)n1cc(-c2ccc(-c3ccccc3)cc2)nn1 (stereo unspecified)
- inhibition: 40%
